The source made the active and inactive calls. No cut-off for these calls is given here.
Columns and labels:
Protein smoothened [1] = target: Protein smoothened (Homo sapiens, UniProt Q99835, V404M); test: Displacement of [3H]-cyclopamine from SMO V404M mutant in gefitinib resistant human HCC827 cells by scintillation counting
[2] = test system: Protein smoothened (Homo sapiens), Q99835 [V404M]; test: Inhibition of SMO V404M mutant in gefitinib resistant human HCC827 cells assessed as decrease in GLI1 activity at 2 uM by GLI1 luciferase reporter assay relative to control
Procedure, shortened: (§1)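 HCC827-GR cells seeded serum-free, cotransfected at 50% confluence with GLI1-firefly luciferase reporter plus pRL-TK Renilla (Lipofectamine 2000, triplicate); after 8 h medium switched to compound, with or without 100 nM SAG; about 48 h post-transfection dual-luciferase read; firefly normalized to Renilla as fold over control; three independent experiments.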

[3] = test system: Protein smoothened (Homo sapiens), Q99835 [V404M]; test: Inhibition of SMO V404M mutant in gefitinib resistant human HCC827 cells assessed as decrease in GLI1 activity at 60 uM by GLI1 luciferase reporter assay relative to control; procedure, shortened: as §1
[4] = test system: Protein smoothened (Homo sapiens), Q99835 [V404M]; test: Inhibition of SMO V404M mutant in gefitinib resistant human HCC827 cells assessed as decrease in GLI1 activity at 2 to 60 uM in presence of SMO agonist SAG by GLI1 luciferase reporter assay; procedure, shortened: as §1
[5] = test system: Protein smoothened (Homo sapiens), Q99835 [V404M]; test: Inhibition of SMO V404M mutant in gefitinib resistant human HCC827 cells assessed as decrease in GLI1 activity by GLI1 luciferase reporter assay; procedure, shortened: as §1
[6] = test system: Protein smoothened (Homo sapiens), Q99835 [V404M]; test: Displacement of [3H]-cyclopamine from SMO V404M mutant in gefitinib resistant human HCC827 cells at 10 uM by scintillation counting
Protein smoothened [7] = target: Protein smoothened (Homo sapiens, UniProt Q99835); test: Displacement of [3H]-cyclopamine from human wild-type SMO receptor expressed in HEK293T cell membranes by liquid scintillation spectrometry; design: species or system HEK-293T
HCC827 [8] = test: Antiproliferative activity against gefitinib resistant EGFR-mutated human HCC827 cells after 72 hrs by MTT assay; assay type: functional, cell-based; conditions: for IC50: HCC827, 72 h
HCC827 [9] = test: Induction of apoptosis in gefitinib resistant human HCC827 cells at 0.01 to 1 uM after 72 hrs by annexin V-FITC-propidium iodide staining-based flow cytometry method relative to control; assay type: functional, cell-based
Procedure, shortened: (§2)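 HCC827-GR cells treated 72 h, trypsinized, resuspended at 1 × 10^6/mL in binding buffer, stained 30 min at RT in dark with annexin V-FITC and propidium iodide; FACSCalibur flow cytometry (488 nm excitation; 530 nm FITC, 670 nm PI); mean of three wells from a representative experiment.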

HCC827 [10] = test: Downregulation of SMO expression in gefitinib resistant human HCC827 cells at 0.1 to 0.5 uM after 72 hrs by Western blotting method; assay type: functional, cell-based
Procedure, shortened: (§3)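 HCC827-GR cells treated 72 h; lysates in RIPA or Tween-20 buffer, protein equalized by Bradford, Western blotting with antibodies to p-MAPK44/42 (Thr202/Tyr204), MAPK, p-AKT (Ser473), AKT, p-MET (Tyr1234/1235), MET, SMO, GLI1, α-tubulin; ECL detection; triplicate.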

HCC827 [11] = test: Effect on total MAPK levels in gefitinib resistant human HCC827 cells at 0.1 to 0.5 uM after 72 hrs by Western blotting method; assay type: ADME, cell-based; conditions: hcc827, 72 h; procedure, shortened: as §3
HCC827 [12] = test: Effect on total AKT levels in gefitinib resistant human HCC827 cells at 0.1 to 0.5 uM after 72 hrs by Western blotting method; assay type: ADME, cell-based; conditions: hcc827, 72 h; procedure, shortened: as §3
HCC827 [13] = test: Antitumor activity against gefitinib resistant human HCC827 cells xenografted in balb/c athymic nu/nu mouse assessed as decrease in tumor size at 20 mg/kg/day, po; assay type: functional, organism-based
Procedure, shortened: (§4)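 Female balb/c nu/nu mice, 4–6 weeks old, given 10^7 HCC827 cells s.c. in 1:1 Matrigel/medium; at 150 mm3 tumors, 3-weekly escalating oral gefitinib (18.7 to 150 mg/kg/day) over 4 months until resistance (>25% regrowth from maximal reduction); then randomized to oral test agent at fixed daily dose; tumor volume (π/6 × larger × smaller²) every other day.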

HCC827 [14] = test: Antitumor activity against gefitinib resistant human HCC827 cells xenografted in balb/c athymic nu/nu mouse assessed as decrease in tumor size at 20 mg/kg/day, po in presence of gefitinib; assay type: functional, organism-based
Procedure, shortened: (§5)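 HCC827 s.c. xenografts (10^7 cells in Matrigel) in female balb/c nu/nu mice made gefitinib-resistant by 3-weekly escalating oral gefitinib (18.7–150 mg/kg/day); gefitinib then continued at its last maximal dose with oral compound at fixed daily dose; tumor volume by calipers (π/6 × larger × smaller²) and body weight on alternate days.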

HCC827 [15] = test: Antitumor activity against gefitinib resistant human HCC827 cells xenografted in balb/c athymic nu/nu mouse assessed as decrease in tumor size at 20 mg/kg/day, po in presence of gefitinib
HCC827 [16] = test: Induction of apoptosis in gefitinib resistant human HCC827 cells at 0.1 uM after 72 hrs by annexin V-FITC-propidium iodide staining-based flow cytometry method relative to control; assay type: functional; procedure, shortened: as §2
HCC827 [17] = test: Induction of apoptosis in gefitinib resistant human HCC827 cells at 0.5 uM after 72 hrs by annexin V-FITC-propidium iodide staining-based flow cytometry method relative to control; assay type: functional; procedure, shortened: as §2
[18] = Plasma concentration in balb/c athymic nu/nu mouse at 20 mg/kg, po measured after 5 hrs; assay type: ADME, organism-based
HCC827 [19] = test: Antitumor activity against gefitinib resistant human HCC827 cells xenografted in balb/c athymic nu/nu mouse assessed as decrease in tumor size at 15 mg/kg/day, po; assay type: functional, organism-based; procedure, shortened: as §4
[20] = target: Hepatocyte growth factor receptor (Homo sapiens) (UniProt P08581); test: Inhibition of MET phosphorylation at Tyr1234/1235 in gefitinib resistant human HCC827 cells at 0.05 to 0.1 uM after 72 hrs by Western blotting method; procedure, shortened: as §3
HCC827 [21] = test: Downregulation of SMO expression in gefitinib resistant human HCC827 cells at 0.05 to 0.1 uM after 72 hrs by Western blotting method; assay type: functional, cell-based; procedure, shortened: as §3
HCC827 [22] = test: Effect on total MAPK levels in gefitinib resistant human HCC827 cells at 0.05 to 0.1 uM after 72 hrs by Western blotting method; assay type: ADME, cell-based; conditions: hcc827, 72 h; procedure, shortened: as §3
HCC827 [23] = test: Effect on total AKT levels in gefitinib resistant human HCC827 cells at 0.05 to 0.1 uM after 72 hrs by Western blotting method; assay type: ADME, cell-based; conditions: hcc827, 72 h; procedure, shortened: as §3
[24] = target: Hepatocyte growth factor receptor (Homo sapiens) (UniProt P08581); test: Inhibition of MET in gefitinib resistant human HCC827 cells assessed as decrease in MAPK44/42 phosphorylation at Thr202/Tyr204 at 0.05 to 0.1 uM after 72 hrs by Western blotting method; procedure, shortened: as §3
[25] = target: Hepatocyte growth factor receptor (Homo sapiens) (UniProt P08581); test: Inhibition of MET in gefitinib resistant human HCC827 cells assessed as decrease in AKT phosphorylation at Ser473 at 0.05 to 0.1 uM after 72 hrs by Western blotting method; procedure, shortened: as §3
Homo sapiens = species: Homo sapiens; test: Inhibition of MET/SMO V404M mutant in gefitinib resistant human HCC827 cells assessed as decrease in vimentin expression at 0.05 to 0.1 uM after 72 hrs by Western blotting method
HCC827 [26] = test: Antitumor activity against gefitinib resistant human HCC827 cells xenografted in balb/c athymic nu/nu mouse assessed as decrease in tumor size at 15 mg/kg/day, po in presence of gefitinib; assay type: functional, organism-based; procedure, shortened: as §5
HCC827 [27] = test: Antitumor activity against gefitinib resistant human HCC827 cells xenografted in balb/c athymic nu/nu mouse assessed as decrease in tumor size at 15 mg/kg/day, po in presence of gefitinib

Sequence of Protein smoothened (Homo sapiens, UniProt Q99835, V404M) (Q99835 28-787 V404M limits assumed): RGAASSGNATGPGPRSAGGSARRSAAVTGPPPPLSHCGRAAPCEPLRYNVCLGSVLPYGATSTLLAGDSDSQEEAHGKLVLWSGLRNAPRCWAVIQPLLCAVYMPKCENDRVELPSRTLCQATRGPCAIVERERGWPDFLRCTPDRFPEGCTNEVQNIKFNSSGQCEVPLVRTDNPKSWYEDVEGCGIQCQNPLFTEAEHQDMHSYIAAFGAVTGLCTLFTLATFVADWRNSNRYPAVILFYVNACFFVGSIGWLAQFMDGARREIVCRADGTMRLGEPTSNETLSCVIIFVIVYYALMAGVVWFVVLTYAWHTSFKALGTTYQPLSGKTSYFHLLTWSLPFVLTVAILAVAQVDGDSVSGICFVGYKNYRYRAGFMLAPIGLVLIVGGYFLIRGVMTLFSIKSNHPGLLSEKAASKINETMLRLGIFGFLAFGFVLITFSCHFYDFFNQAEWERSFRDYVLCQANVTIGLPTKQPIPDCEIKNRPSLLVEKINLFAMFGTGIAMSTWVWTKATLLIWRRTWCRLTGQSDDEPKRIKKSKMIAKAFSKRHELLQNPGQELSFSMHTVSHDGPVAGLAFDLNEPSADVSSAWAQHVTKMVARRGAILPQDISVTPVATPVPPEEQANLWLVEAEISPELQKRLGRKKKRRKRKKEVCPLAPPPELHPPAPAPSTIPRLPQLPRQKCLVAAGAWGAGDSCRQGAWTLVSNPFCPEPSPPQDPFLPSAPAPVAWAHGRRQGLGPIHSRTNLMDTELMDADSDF
Sequence of Protein smoothened (Homo sapiens), Q99835 [V404M] (Q99835 whole entry V404M): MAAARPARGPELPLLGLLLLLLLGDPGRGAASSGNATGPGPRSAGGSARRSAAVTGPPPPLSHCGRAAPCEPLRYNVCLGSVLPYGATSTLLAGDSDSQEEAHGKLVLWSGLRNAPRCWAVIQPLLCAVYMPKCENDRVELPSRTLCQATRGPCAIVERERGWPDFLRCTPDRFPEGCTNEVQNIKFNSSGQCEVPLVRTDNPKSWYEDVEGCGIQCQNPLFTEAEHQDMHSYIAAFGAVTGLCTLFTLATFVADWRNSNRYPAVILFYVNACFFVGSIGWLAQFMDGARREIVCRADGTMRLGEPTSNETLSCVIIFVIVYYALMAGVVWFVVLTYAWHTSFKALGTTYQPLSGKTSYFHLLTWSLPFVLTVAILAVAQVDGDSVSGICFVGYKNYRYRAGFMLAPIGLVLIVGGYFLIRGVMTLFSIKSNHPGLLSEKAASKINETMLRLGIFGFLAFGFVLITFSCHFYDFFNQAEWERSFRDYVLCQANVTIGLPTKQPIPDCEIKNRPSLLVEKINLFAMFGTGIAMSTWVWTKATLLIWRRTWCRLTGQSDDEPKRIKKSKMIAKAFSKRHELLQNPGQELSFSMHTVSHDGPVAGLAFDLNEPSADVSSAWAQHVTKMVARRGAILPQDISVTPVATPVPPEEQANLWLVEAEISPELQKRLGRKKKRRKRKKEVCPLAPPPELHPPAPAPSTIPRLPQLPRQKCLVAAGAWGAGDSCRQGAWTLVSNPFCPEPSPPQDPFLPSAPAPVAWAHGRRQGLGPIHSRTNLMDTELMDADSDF
Sequence of Hepatocyte growth factor receptor (Homo sapiens) (P08581 whole entry): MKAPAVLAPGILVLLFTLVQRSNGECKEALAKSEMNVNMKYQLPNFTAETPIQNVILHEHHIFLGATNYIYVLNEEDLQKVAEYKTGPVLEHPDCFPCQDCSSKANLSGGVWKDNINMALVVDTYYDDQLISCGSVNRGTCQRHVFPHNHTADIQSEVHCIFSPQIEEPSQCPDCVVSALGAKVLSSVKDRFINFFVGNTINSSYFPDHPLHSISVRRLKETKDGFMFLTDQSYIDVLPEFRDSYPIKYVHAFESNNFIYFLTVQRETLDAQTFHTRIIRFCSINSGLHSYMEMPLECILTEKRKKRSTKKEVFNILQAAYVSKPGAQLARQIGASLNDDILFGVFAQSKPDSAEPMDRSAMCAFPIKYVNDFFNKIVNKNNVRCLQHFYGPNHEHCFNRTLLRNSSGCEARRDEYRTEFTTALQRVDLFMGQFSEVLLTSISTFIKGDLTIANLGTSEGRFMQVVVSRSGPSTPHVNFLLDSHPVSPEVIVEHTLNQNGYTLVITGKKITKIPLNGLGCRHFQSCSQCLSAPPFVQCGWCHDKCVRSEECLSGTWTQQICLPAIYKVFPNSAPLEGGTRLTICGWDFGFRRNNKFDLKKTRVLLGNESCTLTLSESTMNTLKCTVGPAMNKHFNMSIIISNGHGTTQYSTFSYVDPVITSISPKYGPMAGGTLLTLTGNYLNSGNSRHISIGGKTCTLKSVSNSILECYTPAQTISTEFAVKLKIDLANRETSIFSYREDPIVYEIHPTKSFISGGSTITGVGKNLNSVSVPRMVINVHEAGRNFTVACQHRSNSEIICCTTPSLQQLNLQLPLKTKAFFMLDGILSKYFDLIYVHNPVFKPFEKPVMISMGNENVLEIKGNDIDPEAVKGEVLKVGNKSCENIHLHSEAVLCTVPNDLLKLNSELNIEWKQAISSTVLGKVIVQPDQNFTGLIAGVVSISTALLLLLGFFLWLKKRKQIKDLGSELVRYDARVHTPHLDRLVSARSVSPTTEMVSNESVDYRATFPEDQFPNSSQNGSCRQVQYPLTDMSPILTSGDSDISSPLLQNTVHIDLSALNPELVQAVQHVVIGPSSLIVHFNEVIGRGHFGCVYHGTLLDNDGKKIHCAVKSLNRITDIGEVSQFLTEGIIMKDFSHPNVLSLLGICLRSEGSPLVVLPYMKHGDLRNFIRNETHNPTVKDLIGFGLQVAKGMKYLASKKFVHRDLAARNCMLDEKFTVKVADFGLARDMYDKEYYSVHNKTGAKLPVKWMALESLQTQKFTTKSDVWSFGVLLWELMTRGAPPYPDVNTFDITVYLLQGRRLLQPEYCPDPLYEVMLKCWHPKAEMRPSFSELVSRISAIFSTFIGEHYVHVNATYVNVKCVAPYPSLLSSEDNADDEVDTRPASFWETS
Sequence of Protein smoothened (Homo sapiens, UniProt Q99835) (Q99835 whole entry): as the sequence (Q99835 whole entry V404M) above, with M404V counted along it

| SMILES | Ki (Protein smoothened [1]) [nM] | inhibition [2] [%] | inhibition [3] [%] | inhibition [4] | inhibition [5] | inhibition [6] | also measured |
| --- | --- | --- | --- | --- | --- | --- | --- |
| O=C(NNC(=O)c1ccc([N+](=O)[O-])cc1)C(=O)c1c[nH]c2ccccc12 | 168 | 25 to 50 | 10 to 100 | inactive | Dose-dependent effect |  |  |
| CSc1cccc(Nc2ncc3cc(-c4c(Cl)cccc4Cl)c(=O)n(C)c3n2)c1 | 46.2 | 25 to 50 | 10 to 100 | inactive | Dose-dependent effect |  |  |
| CCOc1ccn(-c2ccc(F)cc2)c(=O)c1C(=O)Nc1ccc(Oc2ccnc(N)c2Cl)c(F)c1 |  |  |  |  |  | inactive |  |
| COc1cc2ncnc(Oc3cccc(NC(=O)Nc4cc(C(C)(C)C(F)(F)F)on4)c3)c2cc1OC [CEP-32496] | 188 | 25 to 50 | 10 to 100 | inactive | Dose-dependent effect |  |  |
| CC(C)(O)CC(=O)NCCn1ccc2ncnc(Nc3ccc(Oc4cccc(C(F)(F)F)c4)c(Cl)c3)c21 |  |  |  |  |  | inactive |  |
| O=C(CCCCCC(=O)N/N=C/c1cc2c(cc1[N+](=O)[O-])OCO2)N/N=C/c1cc2c(cc1[N+](=O)[O-])OCO2 |  |  |  |  |  | inactive |  |
| CCN1CCN(c2ccc(Nc3cc(N(C)C(=O)Nc4c(Cl)c(OC)cc(OC)c4Cl)ncn3)cc2)CC1 [INFIGRATINIB] | 46.5 | 25 to 50 | 10 to 100 | inactive | Dose-dependent effect |  |  |
| Cc1cccc(C(=O)Nc2ccc(C(=O)NNC3C(=O)Nc4ccccc43)cc2)c1 (stereo not given) |  |  |  |  |  | inactive |  |
| Cc1ccc(NC(=O)CN2C(=O)/C(=N/NC(=O)c3cc(Br)ccc3O)c3ccccc32)cc1 | 50.4 | 25 to 50 | 10 to 100 | inactive | Dose-dependent effect |  |  |
| Cc1ccc(F)c(NC(=O)Nc2ccc(-c3cccc4[nH]nc(N)c34)cc2)c1 [LINIFANIB] | 87.6 | 25 to 50 | 10 to 100 | inactive | Dose-dependent effect |  |  |
| COc1cc2c(Oc3ccc(NC(=O)C4(C(=O)Nc5ccc(F)cc5)CC4)cc3F)ccnc2cc1OCCCN1CCOCC1 [FORETINIB] | 66.8 | 25 to 50 | 10 to 100 | inactive | Dose-dependent effect |  | Ki (Protein smoothened [7]): 59.7 nM; Activity (HCC827 [8]): Dose-dependent effect; IC50 (HCC827 [8]): 500 nM; Activity (HCC827 [9]): Active; Activity (HCC827 [10]): Active; Activity (HCC827 [11]): Non-Toxic; Activity (HCC827 [12]): Non-Toxic; Activity (HCC827 [13]): Active; Activity (HCC827 [14]): Active; Activity (HCC827 [15]): Active |
| Cn1cnc(-c2cc3nccc(Oc4ccc(NC(=S)NC(=O)Cc5ccccc5)cc4F)c3s2)c1 | 53.1 | 25 to 50 | 10 to 100 | inactive | Dose-dependent effect |  | Ki (Protein smoothened [7]): 41.7 nM; Activity (HCC827 [8]): Dose-dependent effect; IC50 (HCC827 [8]): 80 nM; Activity (HCC827 [16]): 62%; Activity (HCC827 [17]): 84%; concentration at 5 h [18]: 800 nM; Activity (HCC827 [19]): Active; inhibition [20]: Active; Activity (HCC827 [21]): Active; Activity (HCC827 [22]): Non-Toxic; Activity (HCC827 [23]): Non-Toxic; inhibition [24]: Active; inhibition [25]: Active; inhibition (Homo sapiens): Active; Activity (HCC827 [26]): Active; Activity (HCC827 [27]): Active |

Reference: ChEMBL document CHEMBL4038343, “Dual MET and SMO Negative Modulators Overcome Resistance to EGFR Inhibitors in Human Nonsmall Cell Lung Cancer” (J Med Chem, 2017)
